# Reference: the RNAGym collection of RNA variant scans (doi:10.1126/science.aae0568)
# This sample holds only a part of the variants without activity.
# B1: tRNA (parent)
# chain: GUUCCGUUGGCGUAAUGGUAACGCGUCUCCCUCCUAAGGAGAAGACUGCGGGUUCGAGUCCCGUACGGAACG
# Variants of: B1
# Experiment: yeast fitness relative to wild type (ratio to wild type); higher = fitter; tRNA-Arg(CCU), competitive growth, 37 C, YPD
# Procedure, shortened: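 Changes in genotype frequencies gave Darwinian fitness relative to wild type. Frequencies were read by 100-nucleotide paired-end sequencing of gene amplicons before and after pooled Saccharomyces cerevisiae strains, carrying tRNA-Arg(CCU) gene variants at the native locus, were competed in YPD at 37°C for 24 hours in six replicates. A genotype was kept only with ≥ 100 starting reads, and estimates < 0.5 were set to 0.5.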
row,Variant,yeast fitness
1,C27U C33G G39A A43G A57G C61U C62U,≤ 0.5
2,C27U C33U A36U G63C,0.541
3,C27U C33U A37U G51A A70G,0.552
4,C27U C33U A40C C55A,≤ 0.5
5,C27U C33U C60G,0.628
6,C27U C33U G51A,0.612
7,C27U C34A,0.728
8,C27U C34A G44C C62A,0.539
9,C27U C34G,0.698
10,C27U C34G A37C,≤ 0.5
11,C27U C34G A40G C46G C49A U59C,≤ 0.5
12,C27U C34G A45U,0.511
13,C27U C34G A45U C60A,≤ 0.5
14,C27U C34G A57G C62A,≤ 0.5
15,C27U C34G C62A,0.586
16,C27U C34U A45G U47C C60G,≤ 0.5
17,C27U C34U G44A,≤ 0.5
18,C27U C34U U35C U47C U53G A69U,≤ 0.5
19,C27U C46A,0.942
20,C27U C46A A70G,0.66
21,C27U C46A G50A C62U,0.888
22,C27U C46G,1.04
23,C27U C46G A65G,0.725
24,C27U C46G C66G A69G,≤ 0.5

row,Variant,yeast fitness
1,C27U C46U,0.978
2,C27U C46U A65U A70C,0.828
3,C27U C46U G48A,0.888
4,C27U C46U G67U,0.626
5,C27U C49A U64C,0.756
6,C27U C49A U64C G67A,≤ 0.5
7,C27U C49U,1
8,C27U C49U C60A C61A,≤ 0.5
9,C27U C55A,0.583
10,C27U C55G,0.675
11,C27U C55U G56A A57C,0.526
12,C27U C60A,0.552
13,C27U C60U,0.849
14,C27U C60U C66U,0.695
15,C27U C61A,0.62
16,C27U C61G,0.647
17,C27U C62A,0.764
18,C27U C62A C66U,≤ 0.5
19,C27U C62U,1.01
20,C27U C62U A65U,0.718
21,C27U C62U A70C,0.756
22,C27U C66A,0.701
23,C27U C66G G67C,≤ 0.5
24,C27U G38A C61U C66A,≤ 0.5

row,Variant,yeast fitness
1,C27U G38A C66A,0.645
2,C27U G38A G48C,0.562
3,C27U G38C A40U A45G G52A A65C,≤ 0.5
4,C27U G38C G44C,0.531
5,C27U G39A C46U,0.918
6,C27U G39A G41A A69U,0.674
7,C27U G39C C49U,≤ 0.5
8,C27U G39C C49U G63C,≤ 0.5
9,C27U G41C,0.898
10,C27U G41C U64C A70C,0.675
11,C27U G44A C49U G52A A57C,≤ 0.5
12,C27U G44C,1.03
13,C27U G44C A65U,0.691
14,C27U G44C C62U,0.733
15,C27U G44C G68A,0.666
16,C27U G44C U59G,≤ 0.5
17,C27U G48A A70U,0.775
18,C27U G48A C49U A65G,0.714
19,C27U G48A C49U A70U,0.752
20,C27U G48A U59A,0.684
21,C27U G50A G52A U59C C66U,0.53
22,C27U G51A,0.836
23,C27U G51A U53A G63C,≤ 0.5
24,C27U G51A U59A,0.568

row,Variant,yeast fitness
1,C27U G51C C55A C66U,0.53
2,C27U G51C C61G,≤ 0.5
3,C27U G51C C62G,≤ 0.5
4,C27U G51C U59C C62A,≤ 0.5
5,C27U G51C U59C G63A,≤ 0.5
6,C27U G52C C60U,0.521
7,C27U G56C C66U,≤ 0.5
8,C27U G58A,0.899
9,C27U G58C,1.02
10,C27U G58C A69C,1.05
11,C27U G58C U59C A70G,≤ 0.5
12,C27U G58C U64C,0.73
13,C27U G63A A65G,≤ 0.5
14,C27U G63C,0.715
15,C27U G67A,1.02
16,C27U G68A,0.822
17,C27U G68C,0.757
18,C27U G68U,0.755
19,C27U U28A,0.699
20,C27U U28A A40U,0.671
21,C27U U28A U32A C34U A36C C55A A70G,0.539
22,C27U U28A U32A C34U A36C C55A G68A,≤ 0.5
23,C27U U28A U32A C34U A36C G48A C60U,≤ 0.5
24,C27U U28C,0.903

row,Variant,yeast fitness
1,C27U U28G A40C C46A C49U,0.995
2,C27U U28G C31A C46U,≤ 0.5
3,C27U U28G C33G A36G,≤ 0.5
4,C27U U32A A69U,0.774
5,C27U U32A C33A,0.51
6,C27U U32C A70C,0.68
7,C27U U32C G41A A42U G44A C46U G58A C60U,≤ 0.5
8,C27U U32C G41A C55A G63C,≤ 0.5
9,C27U U35C A36G,0.566
10,C27U U35C A36G C49G,≤ 0.5
11,C27U U35C A37C A40U A43U,≤ 0.5
12,C27U U47A,0.721
13,C27U U47A C61A A65G,≤ 0.5
14,C27U U47C,0.975
15,C27U U47C A69U,0.838
16,C27U U47C C55U C62G A69U,≤ 0.5
17,C27U U47C G63A C66U,≤ 0.5
18,C27U U47G,0.621
19,C27U U47G C55G G58C,0.67
20,C27U U53A,0.628
21,C27U U54A,0.543
22,C27U U54C G67C,0.54
23,C27U U59A A65U,≤ 0.5
24,C27U U59A C66U,≤ 0.5

row,Variant,yeast fitness
1,C27U U59C A69U,0.795
2,C27U U59G G68C,0.539
3,C27U U64C C66A,≤ 0.5
4,U28A,0.892
5,U28A A36C A45G,≤ 0.5
6,U28A A36G,0.73
7,U28A A36G A37G,≤ 0.5
8,U28A A36G A57U A69U,≤ 0.5
9,U28A A36G C66G,≤ 0.5
10,U28A A36G G52C,≤ 0.5
11,U28A A36U,0.564
12,U28A A36U G48C,≤ 0.5
13,U28A A36U G52A,0.777
14,U28A A37G G41C,≤ 0.5
15,U28A A37U,0.73
16,U28A A40C,0.961
17,U28A A40C C66U,0.658
18,U28A A40G A43U A65U C66U,≤ 0.5
19,U28A A40G G51C U54A G58C,0.582
20,U28A A40G G51C U54A G58C C66U,≤ 0.5
21,U28A A40U A69U,0.769
22,U28A A40U C49U C60A G63A,≤ 0.5
23,U28A A40U C62A,0.943
24,U28A A42C C49G C62U,0.585

row,Variant,yeast fitness
1,U28A A42G A57G,≤ 0.5
2,U28A A43C A57C,0.608
3,U28A A43C G48A A70C,0.577
4,U28A A43U U53A,≤ 0.5
5,U28A A45C,0.79
6,U28A A45C A65C,≤ 0.5
7,U28A A45C C46G G67A,0.532
8,U28A A45C C49A G50A,≤ 0.5
9,U28A A45G C66U,0.538
10,U28A A57C C66G,≤ 0.5
11,U28A A57G,0.688
12,U28A A57G C60A,0.569
13,U28A A65C,0.675
14,U28A A70U,0.738
15,U28A C29A C46U C55G,≤ 0.5
16,U28A C29G A57C G67A,≤ 0.5
17,U28A C29G C31U U54C,≤ 0.5
18,U28A C29G C33U C34G A42U U59C,≤ 0.5
19,U28A C29G G44C A65U,0.935
20,U28A C29G G51A G56A A69C,≤ 0.5
21,U28A C29U A37G G52C,≤ 0.5
22,U28A C29U A45C,0.522
23,U28A C30A,0.759
